Laboratory results published in ChEMBL document CHEMBL3608222, “Discovery and structure-guided optimization of tert-butyl 6-(phenoxymethyl)-3-(trifluoromethyl)benzoates as liver X receptor agonists” (Bioorg Med Chem Lett, 2015).
Calls of active or inactive are those of the source. No cut-off for these calls is given here.

Key:
[1] = biological target: Retinoic acid receptor RXR-alpha/oxysterols receptor LXR-alpha (Homo sapiens, UniProt Q13133); experiment: Binding affinity to His-LXRalpha/FLAG-RXRalpha (unknown origin) by FITC-labeled T0901317 based fluorescence polarization assay; type: protein-complex assay
[2] = biological target: T1, Oxysterols receptor LXR-beta (Homo sapiens) (UniProt P55055); experiment: Agonist activity at human LXRbeta expressed in African green monkey kidney CV1 cells co-expressing pTAL-LXRE including LXR response element incubated for 20 hrs by luciferase reporter gene assay relative to T0901317; type: cell-based; conditions: CV-1
T1 sequence (whole entry): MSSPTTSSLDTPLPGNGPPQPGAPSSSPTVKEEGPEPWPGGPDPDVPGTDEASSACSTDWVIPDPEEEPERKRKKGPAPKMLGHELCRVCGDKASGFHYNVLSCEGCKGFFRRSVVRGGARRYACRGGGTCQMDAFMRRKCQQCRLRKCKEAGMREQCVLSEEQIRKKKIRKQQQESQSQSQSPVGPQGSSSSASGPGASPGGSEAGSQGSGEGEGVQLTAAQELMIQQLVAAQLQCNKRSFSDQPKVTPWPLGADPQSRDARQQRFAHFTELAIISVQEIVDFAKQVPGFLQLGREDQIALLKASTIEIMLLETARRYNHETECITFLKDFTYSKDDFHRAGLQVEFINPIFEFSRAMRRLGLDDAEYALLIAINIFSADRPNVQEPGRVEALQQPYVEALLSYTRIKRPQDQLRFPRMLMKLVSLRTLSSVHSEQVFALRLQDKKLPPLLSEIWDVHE
Summary of the method: (§1)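 CV-1 cells grown in DMEM with 10% charcoal/dextran-treated FBS at 37 °C, seeded 20 h before transfection. Cells were lipofected with pcDNA-hLXRa or pcDNA-hLXRb plus the pTAL-LXRE luciferase reporter. After 3 h, medium was added, then compound in DMSO. Incubation about 20 h before luciferase luminescence read-out.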

[3] = Plasma concentration in mouse at 10 mg/kg, po measured at 6 hrs; type: ADME, organism-based
Summary of the method: (§2)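 Mice given a single oral dose of 10 mg/kg. Plasma concentration measured in µg/ml as Cmax and at 6 h.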

[4] = biological target: T2, Oxysterols receptor LXR-alpha (Homo sapiens) (UniProt Q13133); experiment: Agonist activity at human LXRalpha expressed in African green monkey kidney CV1 cells co-expressing pTAL-LXRE including LXR response element incubated for 20 hrs by luciferase reporter gene assay relative to T0901317; type: cell-based; conditions: CV-1; summary of the method: as §1
T2 sequence (whole entry): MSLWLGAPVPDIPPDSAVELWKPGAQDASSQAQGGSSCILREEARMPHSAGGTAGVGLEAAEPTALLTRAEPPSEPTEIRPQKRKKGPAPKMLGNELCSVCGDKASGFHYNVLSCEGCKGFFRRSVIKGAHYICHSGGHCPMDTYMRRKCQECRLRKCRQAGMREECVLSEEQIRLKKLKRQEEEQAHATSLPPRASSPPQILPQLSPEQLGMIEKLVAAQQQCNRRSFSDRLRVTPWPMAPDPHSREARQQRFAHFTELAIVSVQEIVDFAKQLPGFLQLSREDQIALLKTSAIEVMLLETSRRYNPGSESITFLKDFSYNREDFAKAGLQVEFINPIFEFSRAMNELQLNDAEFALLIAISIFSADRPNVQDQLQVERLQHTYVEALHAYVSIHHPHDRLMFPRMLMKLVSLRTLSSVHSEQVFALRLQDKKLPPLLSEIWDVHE

[5] = Cmax in mouse at 10 mg/kg, po; type: ADME, organism-based; design: dose 10 mg/kg, route oral; conditions: in vivo; summary of the method: as §2
[6] = biological target: Retinoic acid receptor RXR-alpha/oxysterols receptor LXR-beta (Homo sapiens, UniProt P55055); experiment: Binding affinity to His-LXRbeta/FLAG-RXRalpha (unknown origin) by FITC-labeled T0901317 based fluorescence polarization assay; type: protein-complex assay
[7] = biological target: T3, Oxysterols receptor LXR-beta (Homo sapiens, UniProt P55055); experiment: Agonist activity at human LXRbeta expressed in African green monkey kidney CV1 cells co-expressing pTAL-LXRE including LXR response element incubated for 20 hrs by luciferase reporter gene assay; type: cell-based, CV-1; summary of the method: as §1
T3 sequence (P55055 whole entry): T1 sequence (whole entry)

[8] = biological target: T4, Oxysterols receptor LXR-alpha (Homo sapiens, UniProt Q13133); experiment: Agonist activity at human LXRalpha expressed in African green monkey kidney CV1 cells co-expressing pTAL-LXRE including LXR response element incubated for 20 hrs by luciferase reporter gene assay; type: cell-based, CV-1
T4 sequence (Q13133 whole entry): T2 sequence (whole entry)

Cynomolgus monkey [9] = experiment: Toxicity in cynomolgus monkey assessed as effect on plasma triglyceride levels at 0.1 to 10 mg/kg, po dosed daily for 14 days; type: organism-based, Macaca fascicularis; conditions: in vivo, 336 h
Summary of the method: (§3)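 Cynomolgus monkeys dosed daily by oral gavage at 0, 0.1, 0.3, 1, 3 or 10 mg/kg for 14 days, n = 6/group. Blood ABCA1 mRNA was measured on Day 1 and Day 14; plasma triglyceride was measured after single and repeated dosing. Mean + SE.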

Cynomolgus monkey [10] = experiment: Increase in ABCA1 mRNA expression in cynomolgus monkey blood at 0.1 to 10 mg/kg, po dosed daily for 14 days measured on day 1; type: functional, organism-based; conditions: Macaca fascicularis; summary of the method: as §3
RAW264.7 [11] = experiment: […] of cholesterol efflux in mouse RAW264.7 cells at 0.1 using [4-14C]-cholesterol incubated for 24 hrs by scintillation counting method relative to T0901317; type: functional
Summary of the method: (§4)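 RAW264.7 cells were labeled 2 days with 0.2 µCi/ml [4-14C]-cholesterol in DMEM/1% FBS and washed with 0.2% BSA/PBS. Medium with or without 10 µg/ml apoAI was added, with compound (final 0.01–1 µM) or DMSO, for about 24 h. Medium and cell radioactivity were counted. ApoAI-dependent efflux % = efflux(+apoAI) minus mean efflux(−apoAI); % efficacy is given at the stated concentration.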

Cynomolgus monkey [12] = experiment: Toxicity in cynomolgus monkey assessed as effect on plasma triglyceride levels at 0.1 to 10 mg/kg, po administered as single dose; type: organism-based, Macaca fascicularis; conditions: in vivo; summary of the method: as §3
Mus musculus [13] = experiment: Toxicity in C57Bl/6 mouse assessed as effect on plasma triglyceride levels at 1 mg/kg, po dosed daily for 7 days; type: organism-based; conditions: in vivo, 168 h
Summary of the method: (§5)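 C57Bl/6 mice dosed daily by oral gavage at 1 mg/kg for 7 days, n = 5/group. Liver FAS and SCD-1 mRNA and plasma TG were then measured. Groups compared with vehicle by Dunnett's test, p <0.05.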

Mus musculus [14] = experiment: Effect on FAS mRNA expression in C57Bl/6 mouse liver at 1 mg/kg, po dosed daily for 7 days; type: functional, organism-based; summary of the method: as §5
RAW264.7 [15] = experiment: […] of cholesterol efflux in mouse RAW264.7 cells at 1 uM using [4-14C]-cholesterol incubated for 24 hrs by scintillation counting method relative to T0901317; type: functional; summary of the method: as §4
Cynomolgus monkey [16] = experiment: Increase in ABCA1 mRNA expression in cynomolgus monkey blood at 0.1 to 10 mg/kg, po dosed daily for 14 days measured on day 14; type: functional, organism-based; conditions: Macaca fascicularis; summary of the method: as §3
Mus musculus [17] = experiment: Effect on SCD1 mRNA expression in C57Bl/6 mouse liver at 1 mg/kg, po dosed daily for 7 days; type: functional, organism-based; summary of the method: as §5

Retinoic acid receptor RXR-alpha/oxysterols receptor LXR-beta, sequence (P19793 whole entry, one chain of several): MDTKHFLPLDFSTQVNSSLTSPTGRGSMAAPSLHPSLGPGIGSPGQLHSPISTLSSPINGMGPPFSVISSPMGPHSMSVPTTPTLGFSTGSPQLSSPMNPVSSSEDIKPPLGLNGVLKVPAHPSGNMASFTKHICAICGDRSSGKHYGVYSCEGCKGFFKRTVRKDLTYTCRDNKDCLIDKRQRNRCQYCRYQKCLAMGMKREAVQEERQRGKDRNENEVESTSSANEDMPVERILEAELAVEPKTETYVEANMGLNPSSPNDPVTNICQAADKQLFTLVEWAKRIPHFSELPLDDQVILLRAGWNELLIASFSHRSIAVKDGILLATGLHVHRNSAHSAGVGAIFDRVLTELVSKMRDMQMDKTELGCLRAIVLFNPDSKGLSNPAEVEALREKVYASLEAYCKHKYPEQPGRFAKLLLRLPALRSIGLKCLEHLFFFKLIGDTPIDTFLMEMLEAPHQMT
Retinoic acid receptor RXR-alpha/oxysterols receptor LXR-alpha, sequence (P19793 whole entry, one chain of several): as above

Structure (SMILES) | Ki [1] [nM] | Efficacy [2] [%] | Efficacy [4] [%] | Ki [6] [nM] | EC50 [7] [nM] | EC50 [8] [nM] | further results
CC(=O)N(C)c1ccc(OCc2ccc(C(F)(F)F)c(O)c2C(=O)OC(C)(C)C)cc1 | 270 | 76 | 89 | 170 | 260 | 280 | concentration at 6 h [3]: 670 ng/mL; Cmax [5]: 1000 ng/mL
CC(C)(C)OC(=O)c1c(COc2ccc(-c3ccc(CC(=O)O)cc3)cc2)ccc(C(F)(F)F)c1O |  | 51 | 79 |  | 160 | 510 | Activity (Cynomolgus monkey [9]): Non-toxic; Activity (Cynomolgus monkey [10]): Dose-dependent effect; Efficacy (RAW264.7 [11]): 57%; concentration at 6 h [3]: 5300 ng/mL; Activity (Cynomolgus monkey [12]): Non-toxic; Activity (Mus musculus [13]): Non-toxic; Cmax [5]: 8900 ng/mL; Activity (Mus musculus [14]): inactive; Efficacy (RAW264.7 [15]): 69%; Activity (Cynomolgus monkey [16]): Dose-dependent effect; Activity (Mus musculus [17]): inactive
CC(C)(C)OC(=O)c1cc(C(F)(F)F)ccc1COc1ccc(-c2ccc(CC(=O)O)cc2)cc1 | 1000 |  |  | 260 |  |  | 
CC(C)(C)OC(=O)c1cc(C(F)(F)F)ccc1COc1ccc(CCCCCC(=O)O)cc1 | 8600 |  |  | 1200 |  |  | 
CN(C(=O)CCC(=O)O)c1ccc(OCc2ccc(C(F)(F)F)cc2C(=O)OC(C)(C)C)cc1 | 4000 |  |  | 660 |  |  | 
CC(C)(C)OC(=O)c1c(COc2ccc(-c3cccc(CC(=O)O)c3)cc2)ccc(C(F)(F)F)c1O |  | 27 | 39 |  | 530 | 1300 | Efficacy (RAW264.7 [11]): 3%; Efficacy (RAW264.7 [15]): 58%
CC(C)(C)OC(=O)c1cc(C(F)(F)F)ccc1COc1ccc(CCCC(=O)O)cc1 |  |  |  | 4900 |  |  | 
CC(C)(C)OC(=O)c1cc(C(F)(F)F)ccc1COc1ccc(CCCCC(=O)O)cc1 |  |  |  | 630 |  |  | 
CC(C)(C)OC(=O)c1cc(C(F)(F)F)ccc1COc1ccc(-c2ccc(C(=O)O)cc2)cc1 | > 10000 |  |  | > 10000 |  |  | 
CC(C)(C)OC(=O)c1cc(C(F)(F)F)ccc1COc1ccc(-c2cccc(CC(=O)O)c2)cc1 | 5100 |  |  | 360 |  |  | 
CC(=O)N(C)c1ccc(OCc2ccc(C(F)(F)F)cc2C(=O)OC(C)(C)C)cc1 | 870 | 28 | 27 | 180 | 210 | 310 | concentration at 6 h [3]: 1000 ng/mL; Cmax [5]: 1700 ng/mL
CC(C)(C)OC(=O)c1cc(C(F)(F)F)ccc1COc1ccc(-c2cccc(C(=O)O)c2)cc1 | 6300 |  |  | 3400 |  |  | 
